# The source made the active and inactive calls. No cut-off for these calls is given here.
# Test system: Neuraminidase (Influenza A virus (strain A/Udorn/307/1972 H3N2)), P0DOF9 [E119V,I222L]
# Assay: Binding affinity to zanamivir/oseltamivir resistant recombinant Influenza A virus (A/Moscow/10/99(H3N2)) Neuraminidase N2 E119V/I222L double mutant expressed in baculovirus infected insect cells at 100 to 1000 nM measured up to 160 sec by surface plasmon resonance analysis
# Outline: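 NA covalently immobilised on CM5 chip by amine coupling. Analyte passed over at several concentrations in running buffer. BSA served as negative control protein. Constants from a steady-state affinity model; triplicate experiments.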
smiles,measurement,value
COCCOCCOCCOCCOCCOCCOCCOCCOCCOCc1cn(CC(Cn2cc(COCCOCCOCCOCCOCCOCCOCCOCCOCCOC)nn2)(Cn2cc(COCCOCCOCCOCCOCCOCCOCCOCCOCCOC)nn2)Cn2cc(COCCOCCOCCOCCOCCOCCOCCOCCOCCOC)nn2)nn1,Activity,inactive

# — ChEMBL document CHEMBL4425127 (J Med Chem, 2016)
